Laboratory results from ChEMBL document CHEMBL3098010, “Synthesis and biological evaluation of 3-hydroxymethyl-5-(1H-1,2,3-triazol) isoxazolidines” (Bioorg Med Chem, 2013).
Calls of active or inactive are those of the source. No cut-off for these calls is given here.

Columns and labels:
FTC-133 [1] = test: Induction of apoptosis in human FTC-133 cells assessed as caspase-3 positive cells at 5 uM after 24 hrs by immunohistochemical analysis; format: functional, cell-based
Summary of the method: (§1)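 Cells on chamber slides are treated 24 h with 5 µM compound, then fixed in 4% paraformaldehyde for 20 min. Unspecific sites are blocked with 1% NGS for 1 h, then cells are incubated overnight at 37 °C with mouse anti-caspase-3 (1:200) and a TRITC anti-mouse secondary. Caspase-3-positive cells are counted by fluorescence microscopy in four fields per coverslip across four experiments.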

8305C [2] = test: Induction of apoptosis in human 8305C cells assessed as caspase-3 positive cells at 5 uM after 24 hrs by immunohistochemical analysis; format: functional, cell-based; summary of the method: as §1
8305C [3] = test: Cytotoxicity against human 8305C cells after 24 hrs by MTT assay; format: functional, cell-based
Summary of the method: (§2)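 FTC-133 (DMEM, 2 mM GlutaMAX, 10% FBS) and 8305C (MEM, 2 mM GlutaMAX, 10% FBS, 1% non-essential amino acids) cells are exposed to compound at 0.5–20 µM for 24 h at 37 °C, 5% CO2. MTT is added (20 µL of 0.5% in PBS, pH 7.4) for 1 h, then dissolved in DMSO and read at 570 nm. IC50 is taken graphically from dose–effect curves. Mean of four independent experiments in triplicate.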

FTC-133 [4] = test: Cytotoxicity against human FTC-133 cells after 24 hrs by MTT assay; format: functional, cell-based; details: FTC-133, 24 h; summary of the method: as §2
FTC-133 [5] = test: Induction of apoptosis in human FTC-133 cells assessed as DNA fragmentation at 5 uM after 24 hrs by TUNEL assay (reference value: 3 +/- 1%); format: functional
8305C [6] = test: Induction of apoptosis in human 8305C cells assessed as DNA fragmentation at 5 uM after 24 hrs by TUNEL assay (reference value: 2 +/- 1%); format: functional

CN1O[C@H](n2cc(-c3ccc(F)cc3)nn2)C[C@@H]1CO (relative stereo)
Activity (FTC-133 [1]): Active
Activity (8305C [2]): Active
IC50 (8305C [3]): 6.85 µM
IC50 (FTC-133 [4]): 5.85 µM

CN1O[C@H](n2cc(-c3ccccc3)nn2)C[C@@H]1CO (relative stereo)
Activity (FTC-133 [1]): Active
Activity (8305C [2]): Active
IC50 (8305C [3]): 8.76 µM
IC50 (FTC-133 [4]): 6.33 µM

Nc1ccn([C@@H]2O[C@H](CO)[C@@H](O)C2(F)F)c(=O)n1 [GEMCITABINE]
Activity (FTC-133 [1]): Active
Activity (8305C [2]): Active
IC50 (8305C [3]): 4.53 µM
IC50 (FTC-133 [4]): 3.36 µM

CN1O[C@@H](n2cc(-c3ccccc3)nn2)C[C@@H]1CO (relative stereo)
Activity (FTC-133 [1]): Active
Activity (8305C [2]): Active
IC50 (8305C [3]): 7.14 µM
IC50 (FTC-133 [4]): 6.03 µM

COc1ccc(-c2cn([C@H]3C[C@H](CO)N(C)O3)nn2)cc1 (relative stereo)
Activity (FTC-133 [1]): Active
Activity (8305C [2]): Active
IC50 (8305C [3]): 8.01 µM
IC50 (FTC-133 [4]): 7 µM

CN1O[C@@H](n2cc(-c3ccc(F)cc3)nn2)C[C@@H]1CO
Activity (FTC-133 [1]): Active
Activity (8305C [2]): Active
IC50 (8305C [3]): 6.76 µM
IC50 (FTC-133 [4]): 6.07 µM

CN1O[C@@H](n2ccnn2)C[C@@H]1CO (relative stereo)
Activity (FTC-133 [1]): Active
Activity (8305C [2]): Active
IC50 (8305C [3]): 7.96 µM
IC50 (FTC-133 [4]): 6.53 µM

CCCCCc1ccc(-c2cn([C@H]3C[C@H](CO)N(C)O3)nn2)cc1 (relative stereo)
Activity (FTC-133 [1]): Active
Activity (8305C [2]): Active
IC50 (8305C [3]): 5.96 µM
IC50 (FTC-133 [4]): 3.95 µM

COc1ccc(-c2cn([C@@H]3C[C@H](CO)N(C)O3)nn2)cc1 (relative stereo)
Activity (FTC-133 [1]): Active
Activity (8305C [2]): Active
IC50 (8305C [3]): 7.18 µM
IC50 (FTC-133 [4]): 6.48 µM

CN1O[C@H](n2ccnn2)C[C@@H]1CO (relative stereo)
Activity (FTC-133 [1]): Active
Activity (8305C [2]): Active
IC50 (8305C [3]): 8.13 µM
IC50 (FTC-133 [4]): 6.3 µM

CCCc1cn([C@H]2C[C@H](CO)N(C)O2)nn1 (relative stereo)
Activity (FTC-133 [1]): Active
Activity (FTC-133 [5]): 95%
Activity (8305C [2]): Active
IC50 (8305C [3]): 5.82 µM
Activity (8305C [6]): 90%
IC50 (FTC-133 [4]): 3.87 µM

CCCc1cn([C@@H]2C[C@H](CO)N(C)O2)nn1 (relative stereo)
Activity (FTC-133 [1]): Active
Activity (8305C [2]): Active
IC50 (8305C [3]): 6.87 µM
IC50 (FTC-133 [4]): 4.71 µM

CCCCCc1ccc(-c2cn([C@@H]3C[C@H](CO)N(C)O3)nn2)cc1 (relative stereo)
Activity (FTC-133 [1]): Active
Activity (8305C [2]): Active
IC50 (8305C [3]): 6.24 µM
IC50 (FTC-133 [4]): 4.49 µM
